Glyco luc inh = N-linked glycosylation inhibition | D54 ERlucT glycosylation luciferase reporter, 24 h; percent of 100 nM tunicamycin response | reporter increase, % at 12.5 µM | 360,000 compounds, 0.23% hits | AID 588692;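 active = mean luciferase reporter signal, scaled so untreated is 0 and the glycosylation-blocking control 100, at or above a set limit in every replicate; inconclusive = mean reaches the limit but not every replicate does; inactive = mean below the limit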;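 also: luciferase carries N-glycosylation sites so blocking glycosylation raises the light; 0% = median of neutral control wells and 100% = median of 100 nM tunicamycin wells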
AF4-AF9 inh = blocks AF4 peptide binding to human AF9; P42568; AlphaScreen, biotin-AF4 peptide binding to FLAG-AF9; inhibition, % at 10 µM; 350,000 compounds, 0.47% hits;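 active = every replicate reaching a set inhibition limit, whatever the replicate mean, cut at about 25% in these data; inconclusive = mean inhibition reaches that limit but some replicates miss it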;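 also: 0% = plate neutral control median and 100% = total signal loss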
Target sequence (P42568 whole entry, looked up): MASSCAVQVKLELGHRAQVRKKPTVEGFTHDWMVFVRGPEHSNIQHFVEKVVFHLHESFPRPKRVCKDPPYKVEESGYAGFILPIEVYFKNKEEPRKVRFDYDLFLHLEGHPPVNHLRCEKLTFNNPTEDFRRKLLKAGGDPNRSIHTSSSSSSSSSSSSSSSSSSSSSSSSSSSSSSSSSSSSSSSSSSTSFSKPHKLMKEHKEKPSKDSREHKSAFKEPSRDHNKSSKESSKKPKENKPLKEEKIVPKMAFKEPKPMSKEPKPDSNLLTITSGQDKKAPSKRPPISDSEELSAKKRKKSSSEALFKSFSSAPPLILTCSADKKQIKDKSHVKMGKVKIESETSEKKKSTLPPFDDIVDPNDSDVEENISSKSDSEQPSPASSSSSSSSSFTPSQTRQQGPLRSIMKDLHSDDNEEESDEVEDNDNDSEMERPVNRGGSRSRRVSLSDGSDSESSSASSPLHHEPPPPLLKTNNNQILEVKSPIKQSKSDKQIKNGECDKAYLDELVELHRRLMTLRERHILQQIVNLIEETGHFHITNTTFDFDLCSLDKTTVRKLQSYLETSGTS
PAX8 inh HTS = inhibitors of PAX8 transcriptional activity in RMG-I cells; 360,000 compounds, 1.2% hits; inhibition, % at 12.6 µM; RMG-I TPO-luciferase reporter, SteadyGlo, 24 h; AID 652154;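 active = mean replicate inhibition at least 60% with every replicate also reaching 60%; inconclusive = only one of the two criteria is met; inactive = mean below 60% and not all replicates reaching 60%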;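 also: luciferase light reporting Pax8 driven TPO promoter activity; plate controls were median of neutral control wells for no effect and mitoxantrone controls for full effect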
Env fusion inh = inhibitors of HIV Env-mediated cell fusion | HeLa-JRFL Env/CEM21 cell fusion, luciferase | inhibition, % at 12.3 µM | 360,000 compounds, 1.1% hits | AID 651610;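 active = mean replicate inhibition score of at least 50 and every replicate individually at or above 50; inconclusive = only one of the two criteria met; inactive = mean below 50 and not all replicates reaching 50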;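 also: 0% = plate neutral controls and 100% = maraviroc near 300 nM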
FN deposit inh = fibronectin deposition inhibition; AH1F fibroblasts, Alexa488-fibronectin deposition fluorescence, overnight; inhibition, % at 12.6 µM; 350,000 compounds, 0.086% hits; AID 743247;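 active = mean inhibition across replicates of 30% or more, regardless of how many single replicates reach that level; inconclusive = mean under 30% yet at least half of replicates reach 30%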;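 also: positive control wells lacked labelled fibronectin entirely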
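Material – AH1F fibroblast monolayer, labelled fibronectin deposition · Reagent – labelled fibronectin 24 nM · Timing – 1 h adhesion, overnight exposure · Measured by – fluorescence at 485 nm excitation, 525 nm emission · Read-out – inhibition of fibronectin deposition signal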
EWS-Fli block = blocks EWS/Fli oncoprotein-driven transcription | A673 NR0B1-luciferase reporter, viability-normalised | inhibition, % at 12.6 µM | 350,000 compounds, 0.67% hits | AID 651661;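 active = mean inhibition of at least 50% after viability correction, with every replicate also passing that limit; inconclusive = mean reaches 50% but only one of two replicates passes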;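 also: firefly luciferase signal divided by Alamar Blue viability fluorescence both relative to DMSO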
* hit, by the source's call; [ ] = dose if it differs, or a comment. Only some compounds are listed: those with a hit (about 2.5% of all), similar ones and a draw of the others.

For COc1ccc(-c2ccc3c(c2)[C@@H]2[C@@H](CCN2Cc2ccccc2F)[C@H](CO)N3)cc1 the results were AF4-AF9 inh 26* and FN deposit inh -1.
For CC(C)CNc1ncnc2c1ncn2[C@H]1CN(Cc2ccco2)C[C@@H](CO)O1 the results were Glyco luc inh 0, AF4-AF9 inh 1, PAX8 inh HTS 84*, Env fusion inh 6, FN deposit inh 9 and EWS-Fli block -10.
Screening COc1ccccc1CNC(=O)C[C@H]1CC[C@H]2[C@@H](COC[C@@H](O)CN2C(=O)Nc2ccc(C(F)(F)F)cc2)O1 returned AF4-AF9 inh 0, PAX8 inh HTS 39, FN deposit inh -8 and EWS-Fli block -3.
C[C@@H]1CN([C@@H](C)CO)C(=O)c2cc(NS(=O)(=O)c3ccc(F)cc3)ccc2O[C@@H]1CN(C)C(=O)Nc1cccc2ccccc12 was read as AF4-AF9 inh -2, Env fusion inh -46[16.7 µM] and EWS-Fli block 12.
Screening COCC1CCN(Cc2cn(Cc3ccccc3)nc2-c2cc3ccccc3o2)CC1 returned Glyco luc inh -1, AF4-AF9 inh -3, PAX8 inh HTS 10, Env fusion inh 14, FN deposit inh 2 and EWS-Fli block 4.
For C[C@@H]1CCCCO[C@@H](CN(C)CC2CC2)[C@H](C)CN([C@@H](C)CO)C(=O)c2cc(NC(=O)Nc3ccc4c(c3)OCO4)ccc2O1 the results were AF4-AF9 inh inconclusive, PAX8 inh HTS -15, Env fusion inh -11[16.7 µM] and FN deposit inh 5.
CC(=O)N1CC2(C1)[C@@H](c1ccccc1)[C@H](CO)N2C(=O)c1ccncc1 was read as AF4-AF9 inh 1, PAX8 inh HTS -13 and EWS-Fli block 2.
For CCS(=O)(=O)N1Cc2cc(C(=O)O)nc(-c3cccc(-c4ccc(C#N)cc4)c3)c2[C@@H]1CCO the results were AF4-AF9 inh -4, PAX8 inh HTS -3 and FN deposit inh 0.
For COc1ccccc1C(=O)NCCC(=O)NC1CCCC(C)C1C (stereo not drawn) the results were Glyco luc inh 2, AF4-AF9 inh -1, PAX8 inh HTS 12, Env fusion inh 58* and EWS-Fli block 0.
C=C1C(=O)O[C@H]2[C@H]1[C@H](OC(=O)/C(C)=C\C)C[C@]1(CO1)[C@@H]1[C@H](OC(C)=O)C=C(C)[C@]21O was read as Glyco luc inh 11, AF4-AF9 inh -3, PAX8 inh HTS 16, Env fusion inh -3, FN deposit inh -3 and EWS-Fli block -3.
`CCCOc1ccc(/C=N/NC(=S)Nc2ccccc2[N+](=O)[O-])c(O)c1` gave PAX8 inh HTS 94*, Env fusion inh -128 and FN deposit inh 8.
For COc1cc2nc(NC(=O)c3ccccc3)sc(=O)c2cc1OC the results were Glyco luc inh 41*, AF4-AF9 inh 2, PAX8 inh HTS 16, Env fusion inh 59*, FN deposit inh 6 and EWS-Fli block 9.
`N#Cc1c(F)cccc1NCc1cccnc1` gave Glyco luc inh -1, AF4-AF9 inh 0, PAX8 inh HTS 3, Env fusion inh -1, FN deposit inh 1 and EWS-Fli block 13.
`C[C@@H]1CCCCO[C@@H](CN(C)Cc2ccc(C(F)(F)F)cc2)[C@@H](C)CN([C@@H](C)CO)C(=O)c2cc(NC(=O)CCC(F)(F)F)ccc2O1` gave AF4-AF9 inh 3, PAX8 inh HTS 72*, Env fusion inh 10[16.7 µM] and EWS-Fli block 5.
`C[C@@H]1CCCCO[C@H](CN(C)C(=O)NC2CCCCC2)[C@@H](C)CN([C@H](C)CO)C(=O)c2cc(NC(=O)Nc3ccc(C(F)(F)F)cc3)ccc2O1` gave AF4-AF9 inh 0, PAX8 inh HTS -2, Env fusion inh 9[16.7 µM] and EWS-Fli block 4.
`O=C(COC(=O)c1cccc(S(=O)(=O)N2CCOCC2)c1)NCc1ccccc1` gave Glyco luc inh -1, AF4-AF9 inh -4, PAX8 inh HTS -1, Env fusion inh 68*, FN deposit inh 1 and EWS-Fli block -2.
Cc1noc(C)c1NC(=O)N(C)C[C@H]1OCCCC[C@H](C)Oc2ccc(N(C)C)cc2C(=O)N([C@H](C)CO)C[C@H]1C was read as AF4-AF9 inh -13, PAX8 inh HTS -8, Env fusion inh 0[16.7 µM] and EWS-Fli block -9.
Screening C[C@H](CO)N1C[C@H](C)[C@H](CN(C)Cc2ccc3c(c2)OCO3)Oc2ccc(NC(=O)Nc3cccc4ccccc34)cc2C1=O returned AF4-AF9 inh 5, PAX8 inh HTS 94*, Env fusion inh 16[16.7 µM] and EWS-Fli block 3.
CCOc1ccc(C(=O)N2CCN(c3ccccn3)CC2)cc1 was read as Glyco luc inh -1, AF4-AF9 inh -2, PAX8 inh HTS 5, Env fusion inh 31, FN deposit inh 3 and EWS-Fli block 5.
For CC(C)(C)S(=O)N1Cc2cc(C(=O)Nc3ccc(-c4ccccc4)cc3)nc(-c3cccc(-c4cccc(F)c4)c3)c2[C@@H]1CCO (stereo partly drawn) the results were AF4-AF9 inh -2, PAX8 inh HTS 7, FN deposit inh -12 and EWS-Fli block 4.
For COc1cc(CC(=O)NC2CCCc3ccccc32)cc(OC)c1OC (stereo not drawn) the results were Glyco luc inh 0, AF4-AF9 inh -16, PAX8 inh HTS 0, Env fusion inh -1, FN deposit inh 1 and EWS-Fli block 3.
For C[C@H]1CCCCO[C@H](CN(C)C(=O)CCC(F)(F)F)[C@@H](C)CN([C@@H](C)CO)C(=O)c2cc(NS(=O)(=O)c3cccs3)ccc2O1 the results were PAX8 inh HTS -31, Env fusion inh 17[16.7 µM] and EWS-Fli block -4.
`CCC(=O)N1[C@@H]2c3ccc(C4=CCCCC4)c(=O)n3C[C@@H]2[C@@H](CO)[C@@H]1C(=O)NC1CCC1` gave AF4-AF9 inh -3 and EWS-Fli block -3.
Screening O=C(Nc1ccccc1)N1CCCCN2[C@@H](CO)[C@@H](c3ccc(-c4ccccc4)cc3)[C@@H]2C1 returned AF4-AF9 inh -2, PAX8 inh HTS -5 and EWS-Fli block 65*.
For COc1ccc(C(=O)N2c3cc4c(cc3C(C)=CC2(C)C)OCO4)cc1 the results were Glyco luc inh -4, AF4-AF9 inh 32* and FN deposit inh 12.
Screening Cc1ccc(S(=O)(=O)N2CC3(O)CN(C(=O)OC(C)C)N(C(=O)OC(C)C)CC3(OC(=O)NC3CCCC3)C2)cc1 (stereo not drawn) returned Glyco luc inh -2, AF4-AF9 inh -2, PAX8 inh HTS 10, Env fusion inh 75*, FN deposit inh -3 and EWS-Fli block 4.
For COc1ccc(CCNCc2cc(C)n(-c3ccc(OC)cc3)c2C)cc1 the results were Glyco luc inh -2, AF4-AF9 inh 39*, PAX8 inh HTS -4, Env fusion inh -2, FN deposit inh -1 and EWS-Fli block 12.
O=C(CCCc1nc(-c2ccccc2)no1)Nc1cccnc1 was read as Glyco luc inh -2, PAX8 inh HTS 2, Env fusion inh -89 and FN deposit inh -3.
